According to ChEMBL document CHEMBL1134791, “2- and 3-substituted 1,4-naphthoquinone derivatives as subversive substrates of trypanothione reductase and lipoamide dehydrogenase from Trypanosoma cruzi: synthesis and correlation between redox cycling activities and in vitro cytotoxicity” (J Med Chem, 2001):

Experiments:
Trypanothione reductase = Trypanothione reductase (Trypanosoma cruzi, UniProt P28593); experiment: Inhibitory activity against Trypanosoma cruzi trypanothione disulfide reductase, assay in presence of 57 uM T(S)2.
Sequence of Trypanothione reductase (P28593 whole entry): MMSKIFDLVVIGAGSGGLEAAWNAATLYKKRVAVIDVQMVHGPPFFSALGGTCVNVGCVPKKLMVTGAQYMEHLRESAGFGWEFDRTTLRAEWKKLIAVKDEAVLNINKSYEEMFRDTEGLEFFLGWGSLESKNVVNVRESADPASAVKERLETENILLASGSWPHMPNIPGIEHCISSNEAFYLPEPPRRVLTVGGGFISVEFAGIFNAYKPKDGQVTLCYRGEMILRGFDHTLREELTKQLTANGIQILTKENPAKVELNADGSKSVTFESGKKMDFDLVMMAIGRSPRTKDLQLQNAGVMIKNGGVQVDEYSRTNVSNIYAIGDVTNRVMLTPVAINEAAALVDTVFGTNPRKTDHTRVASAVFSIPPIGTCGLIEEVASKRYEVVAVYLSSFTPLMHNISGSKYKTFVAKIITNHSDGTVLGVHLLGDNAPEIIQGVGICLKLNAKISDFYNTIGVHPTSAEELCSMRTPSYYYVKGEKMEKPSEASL
Outline: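 Assay contained 250 µM NADPH, 57 µM T(S)₂, inhibitor at 0.3–50 µM and 1% DMSO final. Started with enzyme; NADPH loss followed at 340 nm. IC50 in duplicate.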

Trypanosoma brucei = experiment: In vitro antiparasitic activity against Trypanosoma brucei was tested by sigmoidal regression analysis; type: functional; details: read-out: ED50 (the source's name)
Outline: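 T. b. brucei S427 bloodstream trypomastigotes at 2 × 10⁵/mL in HMI-18 medium, in triplicate, with a 3-fold dilution series starting at 30 µM. Incubated 3 days at 37 °C in 5% CO₂. Pentamidine served as positive control. Viability read by tetrazolium colorimetric assay on day 3. ED50 by sigmoidal regression.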

Trypanosoma cruzi = experiment: In vitro antiparasitic activity against Trypanosoma cruzi was tested by sigmoidal regression analysis; type: functional; details: read-out: ED50 (the source's name)
Outline: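 Mouse peritoneal macrophages (female CD1, starch-elicited, harvested 24 h) infected with L. donovani amastigotes (strain MHOM/ET/67/L82, hamster spleen) or T. cruzi Y-strain trypomastigotes (5:1, from MDCK overlay). Infected cells exposed to a 3-fold dilution series in quadruplicate for 5 days (L. donovani) or 3 days (T. cruzi). Giemsa-stained slides scored for % macrophages cleared of amastigotes versus untreated cultures. ED50 by sigmoidal regression.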

SMILES | IC50 (Trypanothione reductase) [µM] | EC50 (Trypanosoma brucei) [µM] | EC50 (Trypanosoma cruzi) [µM]
CC1=C(CCCCC(=O)NCCCNCCCNC(=O)CCCCC2=C(C)C(=O)c3ccccc3C2=O)C(=O)c2ccccc2C1=O | 18.7 | 15.3 | 45
O=C(O)CCCC1=C(CCCC(=O)O)C(=O)c2c(O)cccc2C1=O | > 50 | 61 | > 87
CC1=C(CCC(=O)O)C(=O)c2ccccc2C1=O | > 50 | > 30 | > 30
CN1CCN(CCCNC(=O)CCCCC2=C(CCCCC(=O)NCCCN3CCN(C)CC3)C(=O)c3c(O)cccc3C2=O)CC1 | 6.2 | > 15 | > 46
CC1=C(NCCCNCCCN)C(=O)c2ccccc2C1=O | 12 | > 12.5 | > 12.5
CC1=C(CCNC(=O)OC(C)(C)C)C(=O)c2ccccc2C1=O | > 50 | 0.9 | 9.5
CC1=C(CCCNC(=O)OC(C)(C)C)C(=O)c2ccccc2C1=O | > 50 | > 3 | 13.8
CC1=C(CCCCNC(=O)OC(C)(C)C)C(=O)c2ccccc2C1=O | > 25 | > 3 | 10.4
CC1=C(CCCC(=O)N2CCN(C)CC2)C(=O)c2c(O)cccc2C1=O | 42 | 52 | > 84
O=C(O)CCC1=C(CCC(=O)O)C(=O)c2c(O)cccc2C1=O | > 50 | 59 | > 94
CC1=C(CCC(=O)NCCCNCCCNC(=O)CCC2=C(C)C(=O)c3cccc(O)c3C2=O)C(=O)c2c(O)cccc2C1=O | 1.9 | 1.7 | 13
CC1=C(CCCCCC(=O)NCCCNCCCNC(=O)CCCCCC2=C(C)C(=O)c3ccccc3C2=O)C(=O)c2ccccc2C1=O | 2.5 | > 1.5 | 12.5
CC1=C(CCCC(=O)NCCCN2CCN(CCCNC(=O)CCCC3=C(C)C(=O)c4cccc(O)c4C3=O)CC2)C(=O)c2c(O)cccc2C1=O | 2.3 | 3.4 | 28
CC1=C(N2CCN(CCCN(C)C)CC2)C(=O)c2ccccc2C1=O | > 57 | > 12.5 | > 12.5
CC1=C(CCCC(=O)NCCCCNCCCNC(=O)CCCC2=C(C)C(=O)c3ccccc3C2=O)C(=O)c2ccccc2C1=O | 4 | 26.6 | > 48
CC1=C(CCNC(=O)OC(C)(C)C)C(=O)c2c(O)cccc2C1=O | > 25 | 0.6 | 3.5
CC1=C(CCC(=O)NCCCNCCCNC(=O)CCC2=C(C)C(=O)c3ccccc3C2=O)C(=O)c2ccccc2C1=O | 5 | 4.5 | 47
CC1=C(CCCCCC(=O)NCCCNCCCNC(=O)CCCCCC2=C(C)C(=O)c3cccc(O)c3C2=O)C(=O)c2c(O)cccc2C1=O | 2 | > 1.4 | 3
CC1=C(CCC(=O)NCCCCNCCCNC(=O)CCC2=C(C)C(=O)c3cccc(O)c3C2=O)C(=O)c2c(O)cccc2C1=O | 2.9 | 13.8 | 46
CC1=C(CCCC(=O)O)C(=O)c2ccccc2C1=O | > 50 | – | –
CC1=C(CCCCCC(=O)NCCCN2CCN(CCCNC(=O)CCCCCC3=C(C)C(=O)c4ccccc4C3=O)CC2)C(=O)c2ccccc2C1=O | 3.1 | 5.7 | 11
CN1CCN(C(=O)CCC2=C(CCC(=O)N3CCN(C)CC3)C(=O)c3c(O)cccc3C2=O)CC1 | > 50 | 22.2 | > 62
CC1=C(CCCCCC(=O)NCCCCNCCCNC(=O)CCCCCC2=C(C)C(=O)c3ccccc3C2=O)C(=O)c2ccccc2C1=O | 1.7 | 2.6 | 4
CC1=C(CCCC(=O)NCCCN2CCN(CCCNC(=O)CCCC3=C(C)C(=O)c4ccccc4C3=O)CC2)C(=O)c2ccccc2C1=O | 4.5 | 13.7 | 13
CC1=C(CCCCC(=O)NCCCN2CCN(CCCNC(=O)CCCCC3=C(C)C(=O)c4ccccc4C3=O)CC2)C(=O)c2ccccc2C1=O | 1.12 | 7.3 | 26
CC1=C(CCC(=O)NCCCN2CCN(CCCNC(=O)CCC3=C(C)C(=O)c4ccccc4C3=O)CC2)C(=O)c2ccccc2C1=O | 3.7 | 3.2 | 40
CC1=C(CCC(=O)N2CCN(C)CC2)C(=O)c2ccccc2C1=O | > 50 | 9.5 | 70
CC1=C(CCCCC(=O)NCCCNCCCNC(=O)CCCCC2=C(C)C(=O)c3cccc(O)c3C2=O)C(=O)c2c(O)cccc2C1=O | 0.45 | 1.1 | 4.3
CC1=C(NCCCCN)C(=O)c2c(O)cccc2C1=O | > 57 | > 12.5 | > 12.5
CC1=C(CCCC(=O)NCCCN2CCN(C)CC2)C(=O)c2ccccc2C1=O | 44 | 46 | > 76
